Drawing on ChEMBL document CHEMBL1123836, “Synthesis and antiviral activity of 9-[4-hydroxy-3-(hydroxymethyl)but-1-yl]purines” (J Med Chem, 1987), this text covers IC50 and IC90 for eight compounds.

The IC50 is the concentration that gives 50% inhibition. A high value points to weaker potency in that assay. For orientation: IC90 means the concentration at which the effect reaches the 90% level.

The test system of test [1] is Vero. Put plainly: Compound was tested for antiviral activity against Herpes Simplex virus Type-1(HFEM) in vero cells. In kind it is functional, cell-based. As to conditions: Chlorocebus sabaeus. A digest of the protocol:
(§1)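 Plaque reduction in Vero cell monolayers infected with about 50 PFU of HSV-1 or HSV-2. A concentration range of compound was included in an agarose overlay and kept present throughout. Plaques were counted 3 days post-infection. IC50 is the concentration giving a plaque count 50% of untreated controls. Stocks were 10 mg/mL in Me2SO, diluted in test medium.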

Test [2] deals with Vero. In words: Compound was tested for antiviral activity against Herpes Simplex virus Type-2(MS) in vero cells. As to conditions: Chlorocebus sabaeus. In kind it is functional, cell-based. Summed up: as §1
Test [3] has as its system MRC5. In words: Compound was tested for antiviral activity against Herpes Simplex virus Type-1(19407) in human lung fibroblasts (MRC-5). The test is classed as functional. A digest of the protocol:
(§2)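 Virus yield reduction in MRC-5 cells infected at a multiplicity of about 1 PFU/cell. A concentration range of compound was added in culture medium after virus adsorption and kept present throughout. Supernatants were harvested 24 h post-infection and titrated on Vero cells. IC90 is the concentration reducing infectious yield by 90% versus untreated controls.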

For test [4], the system named is MRC5. Put plainly: Compound was tested for antiviral activity against Herpes Simplex virus Type-1(20132) in human lung fibroblasts (MRC-5). In kind it is functional. A digest of the protocol:
as §2

The test system of test [5] is MRC5. Put plainly: Compound was tested for antiviral activity against Herpes Simplex virus Type-2(MS) in human lung fibroblasts (MRC-5). In kind it is functional. Summed up: as §2
Test [6] has as its system MRC5. In words: Compound was tested for antiviral activity against Herpes Simplexin human lung fibroblasts (MRC-5)in vero cells. In kind it is functional.
Test [7] has as its system MRC5. In words: Compound was tested for antiviral activity against Herpes Simplex virus Type-2(21929) in human lung fibroblasts (MRC-5). The test is classed as functional. Summed up: as §2
Test [8] has as its system MRC5. Put plainly: Compound was tested for antiviral activity against Herpes Simplex virus Type-2(20605) in human lung fibroblasts (MRC-5). The test is classed as functional. Summed up: as §2
Test [9] deals with MRC5. In words: Compound was tested for antiviral activity against Herpes Simplex virus Type-1(18189) in human lung fibroblasts (MRC-5). The test is classed as functional. Summed up: as §2
The subject of test [10] is MRC5. In words: Compound was tested for antiviral activity against Herpes Simplex virus Type-1(HFEM) in human lung fibroblasts (MRC-5). The test is classed as functional. Summed up:
as §2

Test [11] deals with MRC5. In words: compound was tested for antiviral activity against Herpes Simplex virus Type-2(20605) in human lung fibroblasts (MRC-5). In kind it is functional. Summed up: as §2
Test [12] concerns MRC5. Put plainly: compound was tested for antiviral activity against Herpes Simplex virus Type-2(MS) in human lung fibroblasts (MRC-5). In kind it is functional. A digest of the protocol:
as §2

The test system of test [13] is MRC5. In words: compound was tested for antiviral activity against Herpes Simplex virus Type-2(21929) in human lung fibroblasts (MRC-5). The test is classed as functional. Summed up: as §2
Test [14] has as its system MRC5. In words: compound was tested for antiviral activity against Herpes Simplex virus Type-1(20132) in human lung fibroblasts (MRC-5). In kind it is functional. A digest of the protocol: as §2
The test system of test [15] is MRC5. In words: compound was tested for antiviral activity against Herpes Simplex virus Type-1(19407) in human lung fibroblasts (MRC-5). In kind it is functional. A digest of the protocol:
as §2

Test [16] deals with MRC5. In words: compound was tested for antiviral activity against Herpes Simplex virus Type-1(HFEM) in human lung fibroblasts (MRC-5). In kind it is functional. Summed up: as §2
Test [17] deals with MRC5. In words: compound was tested for antiviral activity against Herpes Simplex virus Type-2(17409) in human lung fibroblasts (MRC-5). The test is classed as functional. A digest of the protocol: as §2
The subject of test [18] is MRC5. Put plainly: compound was tested for antiviral activity against Herpes Simplex virus Type-1(18189) in human lung fibroblasts (MRC-5). The test is classed as functional. Summed up:
as §2

For the compound `CCCCCOC(=O)CC(CO)CCn1cnc2c(O)nc(N)nc21` (configuration not stated), the IC50 in the test on Vero [1] came to 6000 nM; in the test on Vero [2], 15000 nM.
Turning to `COc1nc(N)nc2c1ncn2CCC(CO)CO`, the half-inhibitory concentration (IC50) is over 250000 nM in the test on Vero [1] and 236000 nM in the test with Vero [2].
For `Nc1nc(O)c2ncn(CCC(CC(=O)O)CC(=O)O)c2n1`, in that order: 5800 nM and 10000 nM.
For `COC(=O)CC(CO)CCn1cnc2c(O)nc(N)nc21` (configuration not stated), in that order: 81000 nM and 31000 nM.
Turning to `CCCCCCCCCCCCCCCOC(=O)CC(CO)CCn1cnc2c(O)nc(N)nc21` (configuration not stated), the figures for the half-inhibitory concentration (IC50) in the test with Vero [1] and in the test on Vero [2] were 33000 nM and 128000 nM, respectively.
Turning to `CCCCCOC(=O)CC(CCn1cnc2c(O)nc(N)nc21)CC(=O)OCCCCC`, the half-maximal inhibitory concentration (IC50) was determined as 4200 nM in the test on Vero [1] and 3600 nM with Vero [2].
As to `Nc1nc2c(ncn2COCCO)c(=O)[nH]1` [ACYCLOVIR], the IC90 came to 1400 nM in the test on MRC5 [3]; 900 nM in the test on MRC5 [4]; 1200 nM in the test with MRC5 [5]; 700 nM with MRC5 [6]; 900 nM in the test on MRC5 [7]; 300 nM in the test on MRC5 [8]. Also, the values for the IC90 with MRC5 [9] and in the test on MRC5 [10] were 700 nM and 4800 nM, respectively. Also, the 50% inhibitory concentration (IC50) in the test on Vero [1] was determined as 3800 nM; in the test on Vero [2], 2500 nM.
`Nc1nc(O)c2ncn(CCC(CO)CO)c2n1` [PENCICLOVIR]: the concentration for an effect of 90% (IC90) with MRC5 [11] is 800 nM; with MRC5 [12] it was 1100 nM; in the test on MRC5 [13] it was 900 nM; in the test with MRC5 [14], 600 nM; with MRC5 [15], 600 nM; with MRC5 [16] it was 1300 nM. The 90% effect concentration (IC90) stood at 900 nM with MRC5 [17] and 500 nM with MRC5 [18]. The IC50 in the test on Vero [1] and with Vero [2] was 6400 nM throughout.
